Assay results: ChEMBL document CHEMBL1157882, “Novel 2-[(benzylamino)methyl]pyrrolidine-3,4-diol derivatives as alpha-mannosidase inhibitors and with antitumor activities against hematological and solid malignancies” (Bioorg Med Chem, 2010)
The source made the active and inactive calls. The rule behind the calls is not given here.

Legend:
Jurkat [1] = assay: Cytotoxicity in human Jurkat cells overexpressing Bcl2 assessed as cell death at 40 uM after 72 hrs by propidium iodide-staining based flow cytometry; assay type: functional
Summary of the method: (§1)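 Jurkat T cells stably overexpressing Bcl-2, plus vector controls, in RPMI-1640 with 10% FBS. Seeded at 4×10⁴ per well and treated for 72 h with 40 µM etoposide, 2 µM doxorubicin or 50 µM compound. Dead cells counted by propidium iodide staining and flow cytometry; means of triplicates with SD.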

[2] = Inhibition of alpha-mannosidase from jack bean at pH 5; design: species or system Canavalia ensiformis
Jurkat [3] = assay: Cytotoxicity against human Jurkat cells after 72 hrs by colorimetric assay; assay type: functional, cell-based
Canavalia ensiformis [4] = assay: Inhibition of alpha-mannosidase from jack bean at 1 mM at pH 5
Summary of the method: (§2)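 Glycosidase panel of commercial enzymes assayed at each enzyme's optimal pH with compound at 1 mM; percentage inhibition of enzyme activity calculated.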

Saccharomyces cerevisiae = assay: Inhibition of alpha-glucosidase from yeast at 1 mM at pH 7; summary of the method: as §2
BT-474 = assay: Cytotoxicity against human BT474 cells after 72 hrs by colorimetric assay; assay type: functional, cell-based
Summary of the method: (§3)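 Cells grown in McCoy's medium (adherent lines) or RPMI-1640 (U266), each with 10% FBS, L-glutamine and antibiotics, at 37 °C in 5% CO₂. Compound dissolved as a 100 mM DMSO stock, final DMSO ≤0.4%. Cells were exposed for 72 h across a 10^-2 to 400 µM range. Viability was read by CellTiter 96 Aqueous (2–4 h incubation, absorbance 490 nm). Triplicate wells; IC50 from curve fitting.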

[5] = molecular target: Glucoamylase (Aspergillus niger) (UniProt P69328); assay: Inhibition of amyloglucosidase from Aspergillus niger at 1 mM at pH 5; summary of the method: as §2
A549 = assay: Cytotoxicity against human A549 cells after 72 hrs by colorimetric assay; assay type: functional, cell-based; summary of the method: as §3
MDA-MB-231 = assay: Cytotoxicity against human MDA-MB-231 cells after 72 hrs by colorimetric assay; assay type: functional, cell-based; summary of the method: as §3
MCF7 = assay: Cytotoxicity against human MCF7 cells after 72 hrs by colorimetric assay; assay type: functional, cell-based; summary of the method: as §3
[6] = molecular target: Alpha-galactosidase (Coffea arabica) (UniProt Q42656); assay: Inhibition of alpha-galactosidase from coffee beans at 1 mM at pH 6; summary of the method: as §2
Bos taurus = species: Bos taurus; assay: Inhibition of beta-N-acetylglucosaminidase from bovine kidney at pH 4; design: concentration or dose not given beside the values; details: concentration not given here
Oryza sativa = assay: Inhibition of alpha-glucosidase from rice at 1 mM at pH 4; summary of the method: as §2
[7] = Cytotoxicity against human U87 cells after 72 hrs by colorimetric assay; assay type: functional, cell-based, U-87MG ATCC; summary of the method: as §3
[8] = molecular target: T1, Beta-galactosidase (Aspergillus oryzae) (UniProt Q2U7N3); assay: Inhibition of beta-galactosidase from Aspergillus oryzae at 1 mM at pH 4; summary of the method: as §2
T1 sequence (whole entry): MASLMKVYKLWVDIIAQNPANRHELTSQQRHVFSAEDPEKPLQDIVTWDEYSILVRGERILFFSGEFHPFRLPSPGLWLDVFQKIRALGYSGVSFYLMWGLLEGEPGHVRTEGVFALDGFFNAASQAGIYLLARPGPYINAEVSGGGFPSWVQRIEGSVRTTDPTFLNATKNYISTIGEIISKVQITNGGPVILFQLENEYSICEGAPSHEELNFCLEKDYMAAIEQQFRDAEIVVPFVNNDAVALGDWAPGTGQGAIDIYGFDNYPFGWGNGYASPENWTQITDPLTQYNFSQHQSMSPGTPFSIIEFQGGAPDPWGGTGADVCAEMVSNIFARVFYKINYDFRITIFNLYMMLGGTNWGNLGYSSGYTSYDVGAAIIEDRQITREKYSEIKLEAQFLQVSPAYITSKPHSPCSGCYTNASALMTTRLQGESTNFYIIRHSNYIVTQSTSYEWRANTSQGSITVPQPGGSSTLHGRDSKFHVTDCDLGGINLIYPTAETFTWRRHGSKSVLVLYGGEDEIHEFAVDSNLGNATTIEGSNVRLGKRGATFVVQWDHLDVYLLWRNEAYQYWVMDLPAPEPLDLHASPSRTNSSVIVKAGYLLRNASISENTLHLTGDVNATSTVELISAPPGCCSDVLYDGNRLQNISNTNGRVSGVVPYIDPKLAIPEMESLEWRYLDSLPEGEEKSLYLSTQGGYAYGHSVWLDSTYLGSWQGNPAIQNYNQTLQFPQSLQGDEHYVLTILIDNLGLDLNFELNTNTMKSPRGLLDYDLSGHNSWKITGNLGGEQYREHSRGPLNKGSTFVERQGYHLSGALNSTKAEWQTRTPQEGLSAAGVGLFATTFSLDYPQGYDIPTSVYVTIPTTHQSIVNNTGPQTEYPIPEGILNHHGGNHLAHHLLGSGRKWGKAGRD

Canavalia ensiformis [9] = assay: Inhibition of beta-N-acetylglucosaminidase from jack bean at pH 5; design: concentration or dose not given beside the values; details: concentration not given here
SK-BR-3 = assay: Cytotoxicity against human SKBR3 cells after 72 hrs by colorimetric assay; assay type: functional, cell-based; summary of the method: as §3
Prunus dulcis = assay: Inhibition of beta-glucosidase from almond at 1 mM at pH 5; summary of the method: as §2
Aspergillus niger = assay: Inhibition of beta-xylosidase from Aspergillus niger at pH 5; design: concentration or dose not given beside the values; details: concentration not given here
U-266 = assay: Cytotoxicity against human U266 cells after 72 hrs by colorimetric assay; assay type: functional, cell-based; summary of the method: as §3
PC-3 = assay: Cytotoxicity against human PC3 cells after 72 hrs by colorimetric assay; assay type: functional, cell-based; summary of the method: as §3
[10] = molecular target: Beta-galactosidase (Escherichia coli) (UniProt Q8VNN2); assay: Inhibition of beta-galactosidase from Escherichia coli at 1 mM at pH 7; summary of the method: as §2
Helix pomatia = assay: Inhibition of beta-mannosidase from snail at pH 4; design: concentration or dose not given beside the values; details: concentration not given here
[11] = molecular target: T2, Tissue alpha-L-fucosidase (Bos taurus) (UniProt Q2KIM0); assay: Inhibition of alpha-L-fucosidase from bovine kidney at 1 mM at pH 6; summary of the method: as §2
T2 sequence (whole entry): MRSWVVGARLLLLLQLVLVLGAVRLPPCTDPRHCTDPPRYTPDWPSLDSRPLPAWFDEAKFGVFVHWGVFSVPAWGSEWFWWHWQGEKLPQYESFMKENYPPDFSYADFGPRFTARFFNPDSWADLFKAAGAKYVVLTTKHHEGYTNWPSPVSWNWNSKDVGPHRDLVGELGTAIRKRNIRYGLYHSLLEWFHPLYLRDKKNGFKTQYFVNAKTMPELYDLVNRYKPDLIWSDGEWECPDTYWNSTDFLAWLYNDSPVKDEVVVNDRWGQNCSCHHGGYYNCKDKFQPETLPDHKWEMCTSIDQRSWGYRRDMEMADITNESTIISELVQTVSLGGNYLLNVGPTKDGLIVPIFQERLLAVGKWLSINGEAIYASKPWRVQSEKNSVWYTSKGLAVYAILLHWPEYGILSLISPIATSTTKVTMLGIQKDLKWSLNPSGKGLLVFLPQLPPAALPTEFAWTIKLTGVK

Jurkat [12] = assay: Cytotoxicity in human Jurkat cells overexpressing Bcl2 assessed as cell death at 2 uM after 72 hrs by propidium iodide-staining based flow cytometry; assay type: functional; summary of the method: as §1
[13] = Homo sapiens, Jurkat, 72 h, read-out: IC50
[14] = Homo sapiens, BT-474, 72 h, read-out: IC50
[15] = Homo sapiens, A549, 72 h, read-out: IC50
[16] = Homo sapiens, MDA-MB-231, 72 h, read-out: IC50
[17] = Homo sapiens, MCF7, 72 h, read-out: IC50
[18] = Homo sapiens, U-87 MG, 72 h, read-out: IC50
[19] = Homo sapiens, SK-BR-3, 72 h, read-out: IC50
[20] = Homo sapiens, U-266, 72 h, read-out: IC50
[21] = Homo sapiens, PC-3, 72 h, read-out: IC50

Sequence of Glucoamylase (Aspergillus niger) (P69328 whole entry): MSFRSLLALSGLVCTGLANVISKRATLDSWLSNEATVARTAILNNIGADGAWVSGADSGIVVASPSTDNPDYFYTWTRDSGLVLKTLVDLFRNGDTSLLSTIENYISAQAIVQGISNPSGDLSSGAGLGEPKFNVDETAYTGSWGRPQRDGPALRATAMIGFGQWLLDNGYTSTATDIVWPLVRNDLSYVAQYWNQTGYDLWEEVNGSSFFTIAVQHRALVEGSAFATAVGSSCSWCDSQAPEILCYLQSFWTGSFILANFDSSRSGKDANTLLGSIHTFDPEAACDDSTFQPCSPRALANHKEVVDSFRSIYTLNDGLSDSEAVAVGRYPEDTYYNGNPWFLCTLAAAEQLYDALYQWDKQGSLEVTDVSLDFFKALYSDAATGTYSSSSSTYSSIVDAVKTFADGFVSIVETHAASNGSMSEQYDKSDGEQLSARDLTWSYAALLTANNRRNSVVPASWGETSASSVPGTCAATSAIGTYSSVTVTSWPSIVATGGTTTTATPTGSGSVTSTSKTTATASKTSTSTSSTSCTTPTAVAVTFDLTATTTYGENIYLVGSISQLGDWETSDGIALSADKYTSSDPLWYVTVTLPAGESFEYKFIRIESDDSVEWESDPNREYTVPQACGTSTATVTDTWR
Sequence of Beta-galactosidase (Escherichia coli) (Q8VNN2 whole entry, looked up): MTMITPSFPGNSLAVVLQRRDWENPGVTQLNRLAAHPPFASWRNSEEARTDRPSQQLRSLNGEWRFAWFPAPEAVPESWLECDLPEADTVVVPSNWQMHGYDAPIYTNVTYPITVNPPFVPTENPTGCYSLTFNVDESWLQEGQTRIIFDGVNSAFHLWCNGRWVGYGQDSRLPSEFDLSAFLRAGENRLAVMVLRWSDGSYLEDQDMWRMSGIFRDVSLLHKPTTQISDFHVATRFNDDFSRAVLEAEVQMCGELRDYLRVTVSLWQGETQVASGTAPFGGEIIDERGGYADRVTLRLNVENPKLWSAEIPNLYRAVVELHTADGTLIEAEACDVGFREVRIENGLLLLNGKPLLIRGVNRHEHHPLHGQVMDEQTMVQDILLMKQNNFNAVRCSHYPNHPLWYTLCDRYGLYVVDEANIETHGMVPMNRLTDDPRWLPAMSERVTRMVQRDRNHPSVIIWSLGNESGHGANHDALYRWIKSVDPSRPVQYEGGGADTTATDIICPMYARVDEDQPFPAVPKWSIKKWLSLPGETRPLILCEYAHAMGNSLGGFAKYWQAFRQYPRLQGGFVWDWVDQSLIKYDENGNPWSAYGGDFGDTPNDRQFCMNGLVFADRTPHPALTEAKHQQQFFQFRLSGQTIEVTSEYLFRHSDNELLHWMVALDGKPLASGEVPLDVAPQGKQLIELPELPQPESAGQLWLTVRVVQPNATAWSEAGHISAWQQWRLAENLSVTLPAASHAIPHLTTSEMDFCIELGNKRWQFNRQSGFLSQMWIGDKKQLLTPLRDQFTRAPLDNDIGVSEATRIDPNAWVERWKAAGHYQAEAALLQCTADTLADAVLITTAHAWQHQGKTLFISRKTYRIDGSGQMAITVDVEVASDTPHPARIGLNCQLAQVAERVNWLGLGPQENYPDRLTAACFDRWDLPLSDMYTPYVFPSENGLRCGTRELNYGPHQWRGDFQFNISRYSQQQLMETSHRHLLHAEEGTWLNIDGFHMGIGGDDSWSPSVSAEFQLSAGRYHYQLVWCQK
Sequence of Alpha-galactosidase (Coffea arabica) (Q42656 16-378 limits assumed): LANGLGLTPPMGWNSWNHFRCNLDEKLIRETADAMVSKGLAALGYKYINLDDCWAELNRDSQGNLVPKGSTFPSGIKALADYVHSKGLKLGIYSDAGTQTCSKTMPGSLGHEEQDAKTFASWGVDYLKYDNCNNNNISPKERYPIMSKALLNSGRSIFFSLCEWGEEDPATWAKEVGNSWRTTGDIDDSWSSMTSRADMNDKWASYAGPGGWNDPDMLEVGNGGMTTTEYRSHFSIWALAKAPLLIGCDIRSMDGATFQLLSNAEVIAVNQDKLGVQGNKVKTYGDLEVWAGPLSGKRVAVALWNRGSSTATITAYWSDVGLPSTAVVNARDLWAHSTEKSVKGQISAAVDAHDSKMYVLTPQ

Compound | IC50 [2] [µM] | Ki [2] [µM] | inhibition (Canavalia ensiformis [4]) [%] | inhibition (Saccharomyces cerevisiae) [%] | inhibition [5] [%] | inhibition [6] [%] | inhibition (Bos taurus) [%] | inhibition (Oryza sativa) [%] | inhibition [8] [%] | inhibition (Canavalia ensiformis [9]) [%] | inhibition (Prunus dulcis) [%] | inhibition (Aspergillus niger) [%] | inhibition [10] [%] | inhibition (Helix pomatia) [%] | inhibition [11] [%] | IC50 (Jurkat [3]; [13]) [µM] | IC50 (BT-474; [14]) [µM] | IC50 (A549; [15]) [µM] | IC50 (MDA-MB-231; [16]) [µM] | IC50 (MCF7; [17]) [µM] | also measured
COc1cc([C@@H]2c3cc4c(cc3[C@@H](O[C@@H]3O[C@@H]5CO[C@@H](C)O[C@H]5[C@H](O)[C@H]3O)[C@H]3COC(=O)[C@H]23)OCO4)cc(OC)c1O |  |  |  |  |  |  |  |  |  |  |  |  |  |  |  |  |  |  |  |  | Activity (Jurkat [1]): inactive
OC[C@H](NC[C@H]1NC[C@H](O)[C@@H]1O)c1ccc(OCc2ccccc2)cc1 | 1.4 | 0.6 | 99 | 45 | < 10 | < 10 | < 10 | < 10 | < 10 | < 10 | 40 | 45 | < 10 | < 10 | < 10 |  |  |  |  |  | IC50 (Jurkat [3]; jurkat): Not Active; IC50 (BT-474; bt-474): Not Active; IC50 (A549; a549): Not Active; IC50 (MDA-MB-231; mda-mb-231): Not Active; IC50 (MCF7; mcf7): Not Active; IC50 ([7]; u-87mg atcc): Not Active; IC50 (SK-BR-3; sk-br-3): Not Active; IC50 (U-266; u-266): Not Active; IC50 (PC-3; pc-3): Not Active
COc1cccc2c1C(=O)c1c(O)c3c(c(O)c1C2=O)C[C@@](O)(C(=O)CO)C[C@@H]3O[C@H]1C[C@H](N)[C@H](O)[C@H](C)O1 |  |  |  |  |  |  |  |  |  |  |  |  |  |  |  |  |  |  |  |  | Activity (Jurkat [12]): inactive
OC[C@H](NC[C@H]1NC[C@H](O)[C@@H]1O)c1ccc(-c2ccsc2)cc1 | 1.1 | 0.8 | 97 | < 10 | < 10 | < 10 | < 10 | < 10 | < 10 | < 10 | 36 | 50 | < 10 | < 10 | < 10 |  |  |  |  |  | IC50 (Jurkat [3]; jurkat): Not Active; IC50 (BT-474; bt-474): Not Active; IC50 (A549; a549): Not Active; IC50 (MDA-MB-231; mda-mb-231): Not Active; IC50 (MCF7; mcf7): Not Active; IC50 ([7]; u-87mg atcc): Not Active; IC50 (SK-BR-3; sk-br-3): Not Active; IC50 (U-266; u-266): Not Active; IC50 (PC-3; pc-3): Not Active
OC[C@H](NC[C@H]1NC[C@H](O)[C@@H]1O)c1ccc(-c2ccccc2)cc1 | 1.4 | 0.9 | 99 | 24 | < 10 | < 10 | < 10 | < 10 | < 10 | < 10 | 20 | 50 | < 10 | < 10 | < 10 | > 200 | > 200 | > 200 | > 200 | > 200 | IC50 [7, 18]: > 200 µM; IC50 (SK-BR-3; [19]): > 200 µM; IC50 (U-266; [20]): > 200 µM; IC50 (PC-3; [21]): > 200 µM

Second part, led by results:

IC50 [2] [µM] | Ki [2] [µM] | inhibition (Canavalia ensiformis [4]) [%] | inhibition (Saccharomyces cerevisiae) [%] | inhibition [5] [%] | inhibition [6] [%] | inhibition (Bos taurus) [%] | inhibition (Oryza sativa) [%] | inhibition [8] [%] | inhibition (Canavalia ensiformis [9]) [%] | inhibition (Prunus dulcis) [%] | inhibition (Aspergillus niger) [%] | inhibition [10] [%] | inhibition (Helix pomatia) [%] | inhibition [11] [%] | Compound | IC50 (Jurkat [3]; [13]) [µM] | IC50 (BT-474; [14]) [µM] | IC50 (A549; [15]) [µM] | IC50 (MDA-MB-231; [16]) [µM] | IC50 (MCF7; [17]) [µM] | also measured
0.8 | 0.5 | 98 | 41 | < 10 | < 10 | < 10 | < 10 | < 10 | < 10 | 62 | 28 | < 10 | < 10 | < 10 | COc1ccc([C@H](CO)NC[C@H]2NC[C@H](O)[C@@H]2O)cc1 | > 200 | > 200 | > 200 | > 200 | > 200 | IC50 [7, 18]: > 200 µM; IC50 (SK-BR-3; [19]): > 200 µM; IC50 (U-266; [20]): > 200 µM; IC50 (PC-3; [21]): > 200 µM
0.9 | 0.5 | 99 | 41 | < 10 | < 10 | < 10 | < 10 | < 10 | < 10 | 72 | 28 | < 10 | < 10 | < 10 | C=CCOc1ccc([C@H](CO)NC[C@H]2NC[C@H](O)[C@@H]2O)cc1 | > 200 | > 200 | > 200 | > 200 | > 200 | IC50 [7, 18]: > 200 µM; IC50 (SK-BR-3; [19]): > 200 µM; IC50 (U-266; [20]): > 200 µM; IC50 (PC-3; [21]): > 200 µM
